Test [1] has as its system C2C12. Description: Inhibition of TGFbeta1-induced fibrosis in mouse C2C12 cells assessed as reduction in alphaSMA protein expression level at 10 uM preincubated for 30 mins followed by TGFbeta1 addition and measured after 48 hrs by Western blot analysis. It is filed as functional, cell-based. The method, boiled down: (§1)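 C2C12 myoblasts were seeded to 80% confluence. Cells received 10 μM inhibitor and 5.0 ng/mL TGFβ1, with inhibitor exposure of 30 min or 2 h. α-SMA and SMα22 were detected by Western blot with specific antibodies. Bands were quantified by densitometry and normalized to β-actin. Results are fold change over untreated control, mean ± SD of three independent experiments. Two-way ANOVA with Bonferroni post hoc test.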

The subject of test [2] is C2C12. Put plainly: Inhibition of TGFbeta1-induced fibrosis in mouse C2C12 cells assessed as reduction in SMalpha22 protein expression level at 10 uM preincubated for 30 mins followed by TGFbeta1 addition and measured after 48 hrs by Western blot analysis. It is filed as functional, cell-based. The method, boiled down: as §1
Test [3] concerns C2C12. Description: Inhibition of TGFbeta1-induced fibrosis in mouse C2C12 cells assessed as reduction in alphaSMA protein expression level at 10 uM preincubated for 120 mins followed by TGFbeta1 addition and measured after 48 hrs by DAPI and rhodamine phalloidin staining based laser scanning confocal microscopic method relative to control. It is filed as functional. The method, boiled down:
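C2C12 cells were serum-starved for 24 h, preincubated 2 h with 10 μM inhibitor, then treated with 5.0 ng/mL TGFβ1 for 48 h. Confocal immunofluorescence used an anti-αSMA primary antibody with a fluorescein-conjugated anti-mouse secondary antibody. αSMA localization was assessed relative to F-actin microfilaments.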

The test system of test [4] is C2C12. Description: Inhibition of TGFbeta1-induced fibrosis in mouse C2C12 cells preincubated for 2 hrs followed by TGFbeta1 addition and measured after 48 hrs by Western blot analysis relative to control.
Test [5] deals with C2C12. Put plainly: Inhibition of TGFbeta1-induced fibrosis in mouse C2C12 cells assessed as reduction in caveolin3 protein expression level preincubated for 2 hrs followed by TGFbeta1 addition and measured after 48 hrs by Western blot analysis relative to control. The test is classed as functional.
In test [6] the test system is C2C12. Description: Inhibition of TGFbeta1-induced fibrosis in mouse C2C12 cells assessed as reduction in SMalpha22 protein expression level at 10 uM preincubated for 2 hrs followed by TGFbeta1 addition and measured after 48 hrs by Western blot analysis. It is filed as functional, cell-based. The method, boiled down:
as §1

The subject of test [7] is C2C12. Description: Inhibition of TGFbeta1-induced fibrosis in mouse C2C12 cells assessed as reduction in alphaSMA protein expression level at 10 uM preincubated for 30 mins followed by TGFbeta1 addition and measured after 48 hrs by Western blot analysis relative to control. The test is classed as functional. The method, boiled down:
as §1

The source made the active and inactive calls. No cut-off for these calls is given here.

Turning to `Cc1cc(CS(=O)(=O)c2ccccc2)cc(OCc2ccc(CO[C@@H]3O[C@H](CO)[C@H](O)[C@H](O)[C@H]3O)cc2)c1`, the inhibition result in the test with C2C12 [1] and in the test on C2C12 [2] was “inactive” throughout.

For the compound `Cc1cc(CS(=O)(=O)c2ccccc2)cc(OCc2ccc(CN3CCC[C@@H]3CO)cc2)c1`, in the test on C2C12 [3], the inhibition at 10 µM stood at 100%. Also, the inhibition result with C2C12 [1] and in the test with C2C12 [2] was “Active” in each case.

For the compound `Cc1cc(CS(=O)(=O)c2ccccc2)cc(OCc2ccc(CO[C@@H]3O[C@H](CO)[C@@H](O)[C@H](O)[C@H]3O)cc2)c1`, the inhibition at 10 µM in the test on C2C12 [3] is 100%. Besides, the inhibition result in the test on C2C12 [1] and with C2C12 [2] was “Active” in each case. Besides, the “inhibition (INH)” value with C2C12 [4] worked out at 100%.

On to `CC(=O)OC[C@H]1O[C@@H](OCc2ccc(COc3cc(C)cc(CS(=O)(=O)c4ccccc4)c3)cc2)[C@H](OC(C)=O)[C@@H](OC(C)=O)[C@@H]1OC(C)=O`, for which the inhibition at 10 µM in the test on C2C12 [3] and in the test on C2C12 [7] was 100% throughout. Moreover, the inhibition result with C2C12 [1], in the test on C2C12 [2] and in the test on C2C12 [6] was “Active” throughout. Further, the “inhibition (INH)” value with C2C12 [5] stood at 100%.

For the compound `CC(=O)N[C@H]1[C@H](OCc2ccc(COc3cc(C)cc(CS(=O)(=O)c4ccccc4)c3)cc2)O[C@H](CO)[C@@H](O)[C@@H]1O`, in the test on C2C12 [1], the inhibition result was “Active”.

Source of the values: ChEMBL document CHEMBL4613310, “Glycans Meet Sphingolipids: Structure-Based Design of Glycan Containing Analogues of a Sphingosine Kinase Inhibitor” (2020).
